# Results from different studies.
# Compare with care: the assays were run in different laboratories.
# Read-out: enzyme activity
# Action: inhibitor
# CDK2 with cyclin E: Cyclin-dependent kinase 2, with cyclin E (CDK2, Homo sapiens, UniProt P24941)
# CDK2 with cyclin A: Cyclin-dependent kinase 2, with cyclin A (CDK2, Homo sapiens, UniProt P24941)
SMILES,target,assay,conditions,remaining activity
Cc1ccc(Nc2nccc(N(C)c3ccc4c(C)n(C)nc4c3)n2)cc1S(N)(=O)=O,CDK2 with cyclin E,,0.5 µM,96.4%
Cc1sc(C(=O)NC2COC2)cc1-n1cc(NC(=O)Nc2c(F)cccc2Cl)cn1,"Cyclin-dependent kinase 2, with cyclin E2 (CDK2, Homo sapiens, UniProt P24941)",,10 µM,90.8%
CC(C)(C)c1nc(-c2cccc(NS(=O)(=O)c3c(F)cccc3F)c2F)c(-c2ccnc(N)n2)s1,"Cyclin-dependent kinase 2, with cyclin A2 (CDK2, Homo sapiens, UniProt P24941)",radiometric,1 µM,72%
Cc1cnc(NC2CCOCC2)nc1-n1cnc(C(=O)NC(CN)c2cc(F)cc(Cl)c2)c1 (stereo not shown),CDK2 with cyclin A,radiometric,1 µM,3%
FC(F)c1nc2ccccc2n1-c1nc(N2CCOCC2)nc(N2CCOCC2)n1,CDK2 with cyclin A,,10 µM,77%
CC(C)(C)c1nc2c(s1)c1nc(N)ncc1c1ccc(NS(=O)(=O)c3c(F)cccc3F)c(F)c12,"Cyclin-dependent kinase 2, with cyclin E1 (CDK2, Homo sapiens, UniProt P24941)",radiometric,1 µM,93%
COc1cc(Cl)c(C(=O)N[C@@H](CN[C@H]2CC[C@@H](N)CC2)Cc2ccc(C#N)cc2)cc1-c1ccc(CN[C@H](C)c2ccc(C)cc2)o1,CDK2 with cyclin E,,1 µM,90%
CC(C)(O)[C@H]1CC[C@H](Nc2ccc3ncc(-c4cccc(C(F)(F)F)c4)n3n2)CC1,CDK2 with cyclin A,,1 µM,96.9%
O=C(Nc1cnn(-c2csc(C(=O)NC3COC3)c2)c1)Nc1ccccc1Cl,"Cyclin-dependent kinase 2, with cyclin O (CDK2, Homo sapiens, UniProt P24941)",,5 µM,93.2%
Nc1nc(NC2CCCCC2)sc1C(=O)c1ccccc1,CDK2 with cyclin A,,10 µM,5%
O=C(Nc1cnn(-c2csc(C(=O)NC3COC3)c2)c1)Nc1c(F)cccc1Cl,CDK2 with cyclin E,,5 µM,94.6%
Nc1nc(Nc2ccccc2)sc1C(=O)c1c(F)cccc1F,CDK2 with cyclin A,,10 µM,2%
COc1cc(Nc2cnc(C#N)c(O[C@H](C)CN(C)C)n2)ncc1-c1cnn(C)c1,CDK2 with cyclin A,radiometric,10 µM,91%
